# Compound activity: PubChem BioAssay, several laboratories
# TRPML3 agonist: human mucolipin-3 channel agonism | HEK293 TRPML3-YFP, Fluo-8 calcium fluorescence; 100% = the carbachol control signal | Q8TDD5 | 0.29% of 220,000 active | activation, % at 3 µM;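 active = activation above its plate's cutoff, the mean activation of the plate's test wells plus 3 SD, cut at about 12% in these data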;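 also: 0% = DMSO only wells and 100% = carbachol wells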
# Target sequence (Q8TDD5 whole entry, looked up): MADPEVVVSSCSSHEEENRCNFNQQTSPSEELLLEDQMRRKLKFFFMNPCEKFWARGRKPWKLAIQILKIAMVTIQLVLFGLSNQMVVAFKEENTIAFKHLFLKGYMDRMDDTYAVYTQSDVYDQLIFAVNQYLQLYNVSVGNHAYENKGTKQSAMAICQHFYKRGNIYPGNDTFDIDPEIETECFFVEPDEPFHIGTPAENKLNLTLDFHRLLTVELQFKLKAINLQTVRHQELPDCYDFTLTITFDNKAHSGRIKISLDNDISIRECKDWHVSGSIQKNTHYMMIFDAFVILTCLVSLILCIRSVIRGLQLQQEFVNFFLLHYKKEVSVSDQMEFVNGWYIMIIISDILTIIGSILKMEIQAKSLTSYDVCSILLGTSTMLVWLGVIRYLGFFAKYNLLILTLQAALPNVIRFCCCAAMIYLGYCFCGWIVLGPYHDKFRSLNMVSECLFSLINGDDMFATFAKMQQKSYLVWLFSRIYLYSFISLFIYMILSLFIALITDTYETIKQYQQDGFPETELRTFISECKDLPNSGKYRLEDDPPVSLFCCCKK
#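 Test system: TRPML3-YFP stable HEK293 cells. Doses: single point at 3 µM. Incubation: dye loading 1 h 37 °C then 30 min ambient, 125 s read. Signal: Fluo-8 calcium dye fluorescence, ex 470-495, em 515-575 nm. Measure: percent activation from peak-to-basal fluorescence ratio, scaled between DMSO and carbachol.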
# CRFBP-R2 block: blocks CRF-induced signaling of the CRF-BP/CRF-R2 complex; HEK293 CRF-R2/CRF-BP, CRF-induced calcium fluorescence; inhibition, % at 11.8 µM; 0.59% of 350,000 active;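 active = inhibition of the ligand-induced calcium signal above about 50% at the single tested concentration, limit read from the data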
# GPR7 antag: human neuropeptides B/W receptor 1 antagonism | P48145 | GPR7-expressing cells, fluorescence antagonist assay | 1.1% of 290,000 active | inhibition, % at 4.4 µM | AID 1861; in the data active = inhibition above about 16%, passing the limit was not always enough;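 also: cells stimulated with the agonist NPW; 0% = agonist with vehicle and 100% = vehicle without agonist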
# CRFBP-R2 agonist: agonists of human CRF-binding protein/CRF-R2 receptor complex; AID 588473; activation, % at 13.2 µM; 0.46% of 350,000 active; HEK293 CRF-R2/CRF-BP, calcium dye fluorescence (FLIPR); percent of saturating CRF peptide response;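 active = activation of at least 50%, plus an integration ratio under a set limit after plate pattern correction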;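 also: plate controls were neutral control wells without compound for no effect and CRF at EC100 for full effect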
# TRPN1 ag: agonists of zebrafish TRPN1 channel | 0.18% of 220,000 active | activation, % at 3 µM | HEK293 zebrafish TRPN1-YFP, Fluo-8 calcium fluorescence; 100% = response to 87 µM carbachol | AID 1424;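 active = activation above its plate's cutoff, the mean activation of test wells on that plate plus 3 SD, cut at about 19% in these data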;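 also: 0% = DMSO alone and 100% = 87 µM carbachol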
#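 Assay system: Zebrafish TRPN1-YFP in HEK293 cells | Incubation: Dye loading 1 h at 37 °C, then 30 min room temperature | Measured by: Kinetic Fluo-8 fluorescence, ex 470-495, em 515-575 nm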
# Numbers without * were called inactive; x = no result shown. Shown are actives, neighbours in structure and some others; about 2% of the full set was active somewhere.
SMILES,TRPML3 agonist,CRFBP-R2 block,GPR7 antag,CRFBP-R2 agonist,TRPN1 ag
O=C(c1cc2nc(-c3ccccc3)cc(-c3ccccc3)n2n1)N1CCCC1,0,-40,-14,0,4
Cc1ccccc1OCC(=O)OCC(=O)c1c[nH]c2ccccc12,x,87*,x,1,x
Cc1ccc2c(c1)CCCN2C(=O)c1cc(C)on1,x,0,-8,-2,x
COc1ccc(S(=O)(=O)N2CCC(C(=O)NC3CCCCC3)CC2)cc1C,x,3,7,-1,x
O=C1C(=Cc2cccs2)C(=O)c2ccccc21,1,55*,-5,0,2
CCc1nnc(NC(=O)CSc2nnc(Cc3ccccc3)n2-c2ccccc2)s1,1,10,-12,-3,-1
COc1ccc(C(=O)NC(=S)NNC(=O)c2ccc(C)cc2)cc1,x,-69,x,132*,x
CC(C)Cn1c(N)c(C(=O)COC(=O)c2ccc(O)cc2)c(=O)n(C)c1=O,2,-6,2,0,2
CC(C)(C)C(=O)NCc1ccc(C(=O)CN2C(=O)NC3(CCCC3)C2=O)s1,x,3,x,0,x
CCCn1c(CN2CCN(C(=O)OCC)CC2)nc2c1c(=O)n(C)c(=O)n2C,0,4,-11,0,0
Cn1c(=O)c(NC2CCCCC2)c2c3c(cccc31)C(=O)c1ccccc1-2,9,-330,-3,380,18
Cn1cc(S(=O)(=O)Nc2ccc(Br)cc2F)c(=O)n(C)c1=O,0,71*,-3,4,2
COC(=O)c1cc(C#N)c(N(C)Cc2ccccc2)nc1C,0,62*,-9,3,-2
CCOC(=O)Cn1c(=O)oc2cc(S(=O)(=O)NC(C)(C)CC)ccc21,0,89*,-2,0,2
CCOC(=O)c1cccc(NS(=O)(=O)Cc2ccccc2)c1,-1,149*,-8,-4,-3
O=[N+]([O-])c1ccc(N/N=C/c2c[nH]c3ccccc23)c(S(=O)(=O)Nc2ccc(Cl)cc2)c1,0,-190,1,94*,-1
Cn1c(C(=O)N2CCC(C(=O)N3CCOCC3)CC2)cc2sccc21,0,-13,20*,-3,2
Cc1ccc(S(=O)(=O)/N=C2/NC(=O)/C(=C/c3ccc(Br)o3)S2)cc1,0,55*,-4,-2,-1
Cc1ccc(C(=O)NNC(=O)c2csc(N3CCOCC3)n2)s1,x,-5,x,2,x
C[C@@H]1CN[C@H](CCO)/C1=C\c1ccccc1,x,6,x,-3,x
O=C1c2ccccc2-c2nnc(-c3ccc(O)cc3)cc21,0,103*,2,-1,-1
O=c1ccc2c(-c3ccccc3)c3ccc(O)cc3oc-2c1,x,-124,23,178*,x
O=C(N/N=C/c1ccc(O)c2ncccc12)c1cccc(Br)c1,1,-193,5,124*,2
O=C(NCc1csc(-c2cccs2)n1)c1cccc(Cl)c1,1,-1,-7,0,0
COc1ccccc1OCCNC(=O)c1ccc(C)c(S(=O)(=O)N2CCOCC2)c1,x,-2,x,-1,x
SMILES,TRPML3 agonist,CRFBP-R2 block,GPR7 antag,CRFBP-R2 agonist,TRPN1 ag
CN(CC(=O)NC1CCCc2ccccc21)C1CCCCC1 (configuration not stated),1,-2,-6,0,-1
COc1ccccc1N/C=C/c1onc(C)c1[N+](=O)[O-],3,-68,-6,89*,5
Cc1ccc(NC(=S)NCc2ccccn2)cc1,0,74*,-6,1,0
Cc1ccc(NC(=O)C2CCCN2C(=O)c2cccs2)cc1C (configuration not stated),x,54*,x,-1,x
CCC(c1nnc(SCC(=O)Nc2c(F)cccc2F)n1Cc1ccccc1)N(C)C (configuration not stated),x,60*,-12,-3,x
CCCCOc1ccc(C(=O)OCC(=O)Nc2cc(C)on2)cc1,88*,-11,-4,7,94*
COC(=O)C(NC(=O)c1ccc(Cl)cc1)(Nc1nc(C)cs1)C(F)(F)F (configuration not stated),1,-3,-1,0,0
c1ccc(CCNc2nc3ccccc3n3nnnc23)cc1,1,-133,0,82*,1
O=C(c1ccc(=O)[nH]c1)N(Cc1cccs1)C1(C(=O)NC2CCCC2)CCCCC1,0,27,3,-2,0
CC(C)[C@@H](C(=O)N1CCCC1)N1C(=O)N2CCc3c([nH]c4ccccc34)[C@@]2(C)C1=O,x,-3,4,5,x
CC1=Cc2ccccc2C(C#N)N1C(=O)c1ccccc1 (configuration not stated),0,-11,-11,-2,0
Cc1cccc(C(=O)Oc2ccc(/C=N/NC(=O)c3ccccc3O)cc2)c1,0,5,-5,3,-1
Cc1ccc(S(=O)(=O)N2CCC(=O)N(C(COCc3ccc(Cl)c(Cl)c3)Cc3ccccc3)CC2)cc1 (configuration not stated),0,-37,-11,71*,-1
CCOc1ccccc1NC(=O)c1nc(S(=O)(=O)Cc2ccccc2)ncc1Cl,x,38,-6,-1,x
CN(C)CCCNC(=O)C[C@H]1C[C@H](C(=O)N2CCOCC2)[C@@]2(C)c3[nH]c4ccc(Cl)cc4c3CCN2C1=O,x,95*,x,1,x
CCCCn1c(SCC(=O)N2CCCC2)nc2cc(S(N)(=O)=O)ccc21,1,-5,-6,-2,3
COc1ccc(CCNC(=O)C2CCN(S(=O)(=O)c3ccc4c(c3)oc(=O)n4C)CC2)cc1OC,x,-1,-4,0,x
O=C(COc1ccc(Br)cc1CO)N1CCCc2ccccc21,x,0,6,-1,x
O=[N+]([O-])c1ccc(Sc2cccc[n+]2[O-])c2nonc12,14*,-35,20*,25,35*
COc1ccc(-c2csc3ncnc(Oc4cccc5ccc(C)nc45)c23)cc1,0,27,-12,0,-2
O=C(O)c1cc(C(=O)O)cc(-c2ccc(/C=c3/sc4nc5ccccc5n4c3=O)o2)c1,1,-62,-9,26,0
O=c1cc2oc3cc(O)c(O)cc3c(-c3ccccc3O)c-2cc1O,12*,-47,-7,44,18
CCOC(=O)C1=C(Cc2ccc(OC)cc2)C(=O)c2ccccc2C1=O,2,-92,2,61*,3
